Active and inactive are the calls of the source. No cut-off for these calls is given here.
Columns and labels:
[1] = system: HL-60; experiment: Cytotoxicity against human HL60 cells assessed as reduction in cell viability up to 200 uM after 48 hrs by MTT assay; type: functional, cell-based
Procedure, shortened: (§1)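 Cells (7x10^4/well) in RPMI-1640 with 10% FBS, 37 °C, 5% CO2; exposed to compound dilutions 0–200 µM (medium with 10% FBS, 0.4% DMSO) for 48 h. MTT added, 3 h at 37 °C, formazan dissolved in DMSO, absorbance 540 nm. IC50 from concentration–response; means ± standard deviation of three independent experiments.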

[2] = system: Jurkat; experiment: Cytotoxicity against human Jurkat cells assessed as reduction in cell viability up to 200 uM after 48 hrs by MTT assay; type: functional, cell-based; procedure, shortened: as §1
[3] = system: NALM-6; experiment: Cytotoxicity against human NALM6 cells assessed as reduction in cell viability up to 200 uM after 48 hrs by MTT assay; type: functional, cell-based; procedure, shortened: as §1
[4] = species: Homo sapiens; experiment: Inhibition of SRPK in human NALM6 cells assessed as decrease in MAP2K1 mRNA expression level at 20 uM after 24 hrs by qRT-PCR analysis; type: cell-based
Procedure, shortened: (§2)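 Nalm6 given 20 µM for 24 h with 0.4% DMSO control; mRNA isolated with Tri Reagent, quantified spectrophotometrically, integrity checked on 1% agarose, then RT-PCR for target transcripts; one representative of three experiments.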

[5] = species: Homo sapiens; experiment: Inhibition of SRPK in human NALM6 cells assessed as decrease in MAP2K2 mRNA expression level at 20 uM after 24 hrs by qRT-PCR analysis; type: cell-based; procedure, shortened: as §2
[6] = species: Homo sapiens; experiment: Inhibition of SRPK in human NALM6 cells assessed as decrease in VEGF mRNA expression level at 20 uM after 24 hrs by qRT-PCR analysis; type: cell-based; procedure, shortened: as §2
[7] = species: Homo sapiens; experiment: Inhibition of SRPK in human NALM6 cell lysates assessed as reduction in phospho-SR epitopes signal at 20 uM after 24 hrs by Western blot analysis
Procedure, shortened: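 Nalm6 treated 24 h at 20 µM (DMSO vehicle control), lysed at 2x10^7 cells/mL in PBS with 1% NP40, 1 mM EDTA, 150 mM NaCl, 10 mM Tris pH 7.4 plus protease/phosphatase inhibitors; on ice 10 min, sonicated, spun 15000 xg; SDS-PAGE, PVDF, milk block overnight, primary and secondary antibody 2 h each; representative of three.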

[8] = species: Homo sapiens; experiment: Inhibition of SRPK in human NALM6 cells assessed as decrease in RON mRNA expression level at 20 uM after 24 hrs by qRT-PCR analysis; type: cell-based; procedure, shortened: as §2
[9] = Homo sapiens, HL-60, 48 h, read-out: IC50
[10] = Homo sapiens, NALM-6, 48 h, read-out: IC50
[11] = Homo sapiens, Jurkat, 48 h, read-out: IC50

For `O=C(Nc1cc(C(F)(F)F)ccc1NC1CCCCC1)c1ccccc1`, the IC50 [1, 9] was 34.9 µM, the IC50 ([2]; jurkat) was “Not Active” and the IC50 ([3]; nalm-6) was “Not Active”.
For `CCN(CC)c1ccc(C(F)(F)F)cc1NC(=O)c1ccccc1`, the IC50 ([1]; hl-60) was “Not Active”, the IC50 ([2]; jurkat) was “Not Active” and the IC50 ([3]; nalm-6) was “Not Active”.
For `O=C(Nc1cc(C(F)(F)F)ccc1N1CCCC1)c1cccnc1Cl`, the IC50 ([1]; hl-60) was “Not Active”, the IC50 ([2]; jurkat) was “Not Active” and the IC50 ([3]; nalm-6) was “Not Active”.
In the case of `O=C(Nc1cc(C(F)(F)F)ccc1N1CCCC1)c1cccnc1`, the IC50 ([1]; hl-60) is reported as “Not Active”, the IC50 ([2]; jurkat) is reported as “Not Active” and the IC50 ([3]; nalm-6) is reported as “Not Active”.
With `O=C(Nc1cc(C(F)(F)F)ccc1N1CCOCC1)c1cccnc1` the IC50 ([1]; hl-60) was “Not Active”, the IC50 ([2]; jurkat) was “Not Active” and the IC50 ([3]; nalm-6) was “Not Active”.
In the case of `O=C(Nc1cc(C(F)(F)F)ccc1N1CCOCC1)c1ccccc1`, the IC50 ([1]; hl-60) is reported as “Not Active”, the IC50 ([2]; jurkat) is reported as “Not Active” and the IC50 ([3]; nalm-6) is reported as “Not Active”.
`O=C(Nc1cc(C(F)(F)F)ccc1NC1CCCCC1)c1cccnc1` was tested, and the IC50 [1, 9] was 48.3 µM, the IC50 ([2]; jurkat) was “Not Active” and the IC50 [3, 10] was 52.3 µM.
`O=C(Nc1cc(C(F)(F)F)ccc1N1CCCCC1)c1cccnc1Cl` was tested, and the IC50 ([1]; hl-60) was “Not Active”, the IC50 ([2]; jurkat) was “Not Active” and the IC50 ([3]; nalm-6) was “Not Active”.
`O=C(Nc1cc(C(F)(F)F)ccc1N1CCCCC1)c1ccncc1` showed an IC50 [1, 9] of 38.3 µM, an IC50 [2, 11] of 75.4 µM and an IC50 [3, 10] of 70.6 µM. The inhibition [4] was “inactive”, the inhibition [5] was “inactive” and the inhibition [6] was “inactive”. For the same compound, the inhibition [7] was “Active” and the inhibition [8] was “inactive”.
In the case of `CCN(CC)c1ccc(C(F)(F)F)cc1NC(=O)c1cccnc1Cl`, the IC50 [1, 9] is reported as 84.1 µM, the IC50 [2, 11] is reported as 88.4 µM and the IC50 ([3]; nalm-6) is reported as “Not Active”.
`O=C(Nc1cc(C(F)(F)F)ccc1N1CCCC1)c1ccncc1` was tested, and the IC50 ([1]; hl-60) was “Not Active”, the IC50 ([2]; jurkat) was “Not Active” and the IC50 ([3]; nalm-6) was “Not Active”.

Source: ChEMBL document CHEMBL4020718, “Trifluoromethyl arylamides with antileukemia effect and intracellular inhibitory activity over serine/arginine-rich protein kinases (SRPKs)” (Eur J Med Chem, 2017)
